# In ChEMBL document CHEMBL2203149, “Carvacrol decreases neuronal excitability by inhibition of voltage-gated sodium channels” (J Nat Prod, 2012):
# Activity calls are given as the source filed them.
# Assays:
# [1] = Effect on action potential in Wistar rat DRG neuron assessed as maximum descendant inclination at 3 mM after 12 to 48 hrs by patch-clamp recordings (reference value: -104.7 +/- 3.6 V/s); assay type: functional
# [2] = Effect on action potential in Wistar rat DRG neuron assessed as amplitude reduction at 1 mM after 12 to 48 hrs by patch-clamp recordings (reference value: 79 +/- 1.3 mV); assay type: functional
# [3] = Effect on action potential in Wistar rat DRG neuron assessed as resting potential at 3 mM after 12 to 48 hrs by patch-clamp recordings (reference value: -60 +/- 1.1 mV); assay type: functional
# [4] = Effect on action potential in Wistar rat DRG neuron assessed as duration at half maximal amplitute at 3 mM by intracellular recording (reference value: 1.6 +/- 0.1 ms)
# [5] = […] of Wistar rat sciatice nerve fiber excitability assessed as increase in rheobase at 0.6 mM (reference value: 3.30 +/- 0.06 V); assay type: functional
# Sciatic nerve [6] = experiment: Reduction in peak-to-peak amplitude of compound action potential in Wistar rat sciatic nerve after 180 mins by electrophysiology; assay type: functional, tissue-based; settings: 3 h
# How it was run: (§1)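 Evoked compound action potentials in Wistar rat sciatic nerve, recorded 40–50 mm from the stimulating electrodes and sampled at 20 kHz. The segment was bathed in Locke's solution carrying the drug (0.03–1 mM) after at least 30 min of stable amplitude. Exposure lasted 180 min, then 180 min washout. Peak-to-peak amplitude, n = 5 per concentration; IC50 from a logistic fit at 180 min.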
# [7] = Effect on action potential in Wistar rat DRG neuron assessed as input resistance at 1 mM after 12 to 48 hrs by patch-clamp recordings (reference value: 25.5 +/- 2.1 Momega); assay type: functional
# Sciatic nerve [8] = experiment: Reduction in peak-to-peak amplitude of compound action potential in Wistar rat sciatic nerve at 1 mM after 180 mins and measured after 180 mins washout by electrophysiology; assay type: functional, tissue-based; how it was run: as §1
# [9] = Effect on action potential in Wistar rat DRG neuron assessed as amplitude reduction at 0.6 mM after 12 to 48 hrs by patch-clamp recordings (reference value: 79 +/- 1.3 mV); assay type: functional
# [10] = Effect on action potential in Wistar rat DRG neuron assessed as resting potential at 0.3 mM after 12 to 48 hrs by patch-clamp recordings (reference value: -60 +/- 1.1 mV); assay type: functional
# [11] = Effect on action potential in Wistar rat DRG neuron assessed as input resistance at 0.03 mM after 12 to 48 hrs by patch-clamp recordings (reference value: 25.5 +/- 2.1 Momega); assay type: functional
# [12] = Effect on action potential in Wistar rat DRG neuron assessed as maximum ascendant inclination at 0.3 mM after 12 to 48 hrs by patch-clamp recordings (reference value: 151.2 +/- 6.2 V/s); assay type: functional
# [13] = Effect on action potential in Wistar rat DRG neuron assessed as amplitude reduction at 0.3 mM after 12 to 48 hrs by patch-clamp recordings (reference value: 79 +/- 1.3 mV); assay type: functional
# [14] = Effect on action potential in Wistar rat DRG neuron assessed as amplitude reduction at 0.03 mM after 12 to 48 hrs by patch-clamp recordings (reference value: 79 +/- 1.3 mV); assay type: functional
# [15] = Effect on action potential in Wistar rat DRG neuron assessed as maximum descendant inclination at 1 mM by intracellular recording (reference value: -104.7 +/- 3.6 V/s)
# [16] = Effect on action potential in Wistar rat DRG neuron assessed as duration at half maximal amplitute at 0.1 mM after 12 to 48 hrs by patch-clamp recordings (reference value: 1.6 +/- 0.1 ms); assay type: functional
# [17] = Effect on action potential in Wistar rat DRG neuron assessed as resting potential at 1 mM after 12 to 48 hrs by patch-clamp recordings (reference value: -60 +/- 1.1 mV); assay type: functional
# [18] = Effect on action potential in Wistar rat DRG neuron assessed as amplitude reduction at 3 mM after 12 to 48 hrs by patch-clamp recordings (reference value: 79 +/- 1.3 mV); assay type: functional
# [19] = Effect on action potential in Wistar rat DRG neuron assessed as resting potential at 0.6 mM after 12 to 48 hrs by patch-clamp recordings (reference value: -60 +/- 1.1 mV); assay type: functional
# [20] = Effect on action potential in Wistar rat DRG neuron assessed as maximum descendant inclination at 0.3 mM by intracellular recording (reference value: -104.7 +/- 3.6 V/s)
# [21] = Effect on action potential in Wistar rat DRG neuron assessed as maximum descendant inclination at 0.1 mM by intracellular recording (reference value: -104.7 +/- 3.6 V/s)
# [22] = Effect on action potential in Wistar rat DRG neuron assessed as maximum ascendant inclination at 0.1 mM after 12 to 48 hrs by patch-clamp recordings (reference value: 151.2 +/- 6.2 V/s); assay type: functional
# [23] = Blockade of action potential in Wistar rat DRG neuron after 12 to 48 hrs by intracellular recordings
# [24] = Effect on action potential in Wistar rat DRG neuron assessed as input resistance at 0.1 mM after 12 to 48 hrs by patch-clamp recordings (reference value: 25.5 +/- 2.1 Momega); assay type: functional
# Sciatic nerve [25] = experiment: Inhibition of first component amplitude of compound action potential in Wistar rat Aalpha sciatic nerve after 180 mins by electrophysiology; assay type: functional, tissue-based; how it was run: as §1
# [26] = Effect on action potential in Wistar rat DRG neuron assessed as maximum ascendant inclination at 3 mM after 12 to 48 hrs by patch-clamp recordings (reference value: 151.2 +/- 6.2 V/s); assay type: functional
# Sciatic nerve [27] = experiment: Inhibition of second component amplitude of compound action potential in Wistar rat Abeta and Agamma sciatic nerve within 60 mins by electrophysiology; assay type: functional, tissue-based; how it was run: as §1
# [28] = Effect on action potential in Wistar rat DRG neuron assessed as input resistance at 0.6 mM after 12 to 48 hrs by patch-clamp recordings (reference value: 25.5 +/- 2.1 Momega); assay type: functional
# [29] = Effect on action potential in Wistar rat DRG neuron assessed as duration at half maximal amplitute at 1 mM by intracellular recording (reference value: 1.6 +/- 0.1 ms)
# [30] = Inhibition of voltage-gated sodium channel of Wistar rat dissociated DRG neuron assessed as inhibition of current induced of voltage-gated sodium current at -100 mV holding potential with 5 sec intervals by patch-clamp recordings
# How it was run: (§2)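 Wistar rat DRG neurons dissociated with 1 mg/mL collagenase I (75 min) and 2.5 mg/mL trypsin (15 min) at 37 °C, plated on poly-D-lysine and used 12–48 h later. Whole-cell voltage clamp used 100 ms steps to 0 mV from −100 mV every 5 s, at room temperature. External solution: 20 mM NaCl with TEA, Cs and Cd, pH 7.4. Internal solution: CsCl, pH 7.2. Drug 0.01–10 mM, n = 50 cells, logistic fit.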
# Rattus norvegicus [31] = species on record: Rattus norvegicus; experiment: Inhibition of voltage-gated sodium channel of […] rat dissociated DRG neuron assessed as inhibition of current induced of voltage-gated sodium current at holding potential by patch-clamp recordings; settings: concentration not given here
# [32] = […] of Wistar rat sciatice nerve fiber excitability assessed as increase in chronaxy measured as time at 0.6 mM (reference value: 59.6 +/- 1.2 microsec); assay type: functional
# [33] = Reduction in amplitude of compound action potential in frog sciatic nerve by electrophysiology; assay type: functional, tissue-based, Anura
# [34] = Effect on action potential in Wistar rat DRG neuron assessed as elevation in current threshold levels at 0.03 to 3 mM after 12 to 48 hrs by intracellular recordings relative to control
# [35] = Effect on action potential in Wistar rat DRG neuron assessed as maximum ascendant inclination at 0.6 mM after 12 to 48 hrs by patch-clamp recordings (reference value: 151.2 +/- 6.2 V/s); assay type: functional
# Rattus norvegicus [36] = species on record: Rattus norvegicus; experiment: Inhibition of voltage-gated sodium channel of Wistar rat dissociated DRG neuron assessed as inhibition of current induced of voltage-gated sodium current at -100 mV holding potential with 5 sec intervals at 3 mM after 120 secs by patch-clamp recordings; how it was run: as §2
# Sciatic nerve [37] = experiment: Reduction in peak-to-peak amplitude of compound action potential in Wistar rat sciatic nerve at 1 mM after 180 mins by electrophysiology; assay type: functional, tissue-based
# How it was run: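 Sciatic nerve from Wistar rats (200–300 g, both sexes) held in a moist chamber, with a 15–20 mm segment immersed in Locke's solution that carried the drug (DMSO ≤0.2% v/v). One end was stimulated and evoked CAPs were recorded 40–50 mm away. Exposure lasted 180 min and began after at least 30 min of stable amplitude. Read-out was peak-to-peak amplitude, at 18–22 °C, n = 5, followed by 180 min washout.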
# [38] = Effect on action potential in Wistar rat DRG neuron assessed as resting potential at 0.03 mM after 12 to 48 hrs by patch-clamp recordings (reference value: -60 +/- 1.1 mV); assay type: functional
# [39] = Effect on action potential in Wistar rat DRG neuron assessed as resting potential at 0.1 mM after 12 to 48 hrs by patch-clamp recordings (reference value: -60 +/- 1.1 mV); assay type: functional
# [40] = Effect on action potential in Wistar rat DRG neuron assessed as duration at half maximal amplitute at 0.03 mM after 12 to 48 hrs by patch-clamp recordings (reference value: 1.6 +/- 0.1 ms); assay type: functional
# [41] = Effect on action potential in Wistar rat DRG neuron assessed as amplitude reduction at 0.1 mM after 12 to 48 hrs by patch-clamp recordings (reference value: 79 +/- 1.3 mV); assay type: functional
# [42] = Effect on action potential in Wistar rat DRG neuron assessed as duration at half maximal amplitute at 0.3 mM after 12 to 48 hrs by patch-clamp recordings (reference value: 1.6 +/- 0.1 ms); assay type: functional
# [43] = Effect on action potential in Wistar rat DRG neuron assessed as maximum descendant inclination at 0.6 mM by intracellular recording (reference value: -104.7 +/- 3.6 V/s)
# [44] = Effect on action potential in Wistar rat DRG neuron assessed as input resistance at 3 mM after 12 to 48 hrs by patch-clamp recordings (reference value: 25.5 +/- 2.1 Momega); assay type: functional
# [45] = Effect on action potential in Wistar rat DRG neuron assessed as maximum ascendant inclination at 1 mM after 12 to 48 hrs by patch-clamp recordings (reference value: 151.2 +/- 6.2 V/s); assay type: functional
# [46] = Effect on action potential in Wistar rat DRG neuron assessed as maximum descendant inclination at 0.03 mM by intracellular recording (reference value: -104.7 +/- 3.6 V/s)
# [47] = Effect on action potential in Wistar rat DRG neuron assessed as duration at half maximal amplitute at 0.6 mM after 12 to 48 hrs by patch-clamp recordings (reference value: 1.6 +/- 0.1 ms); assay type: functional
# [48] = Effect on action potential in Wistar rat DRG neuron assessed as maximum ascendant inclination at 0.03 mM after 12 to 48 hrs by patch-clamp recordings (reference value: 151.2 +/- 6.2 V/s); assay type: functional
# Sciatic nerve [49] = experiment: Reduction in peak-to-peak amplitude of compound action potential in Wistar rat sciatic nerve at 0.3 mM after 180 mins by electrophysiology; assay type: functional, tissue-based; how it was run: as §1
# [50] = Reduction in amplitude of compound action potential in bullfrog sciatic nerve at 0.5 mM after 15 mins by electrophysiology; assay type: functional, Rana catesbeiana; settings: Aquarana catesbeiana, 0.25 h
# [51] = Effect on action potential in Wistar rat DRG neuron assessed as input resistance at 0.3 mM after 12 to 48 hrs by patch-clamp recordings (reference value: 25.5 +/- 2.1 Momega); assay type: functional
smiles,measurement,setting,value
Cc1ccc(C(C)C)cc1O [CARVACROL],Activity,[1],0 V/s
same,Activity,[2],4.2 mV
same,Activity,[3],-57.5 mV
same,Time,[4],0 ms
same,Activity,[5],4.16 V
same,IC50,Sciatic nerve [6],500 µM
same,Activity,[7],26.3 MΩ
same,inhibition,Sciatic nerve [8],inactive
same,Activity,[9],32.1 mV
same,Activity,[10],-59.7 mV
same,Activity,[11],29.3 MΩ
same,Activity,[12],84.4 V/s
same,Activity,[13],43.9 mV
same,Activity,[14],77 mV
same,Activity,[15],-4.5 V/s
same,Time,[16],1.5 ms
same,Activity,[17],-60.2 mV
same,Activity,[18],0 mV
same,Activity,[19],-60.2 mV
same,Activity,[20],-62.7 V/s
same,Activity,[21],-78.9 V/s
same,Activity,[22],94.8 V/s
same,IC50,[23],360 µM
same,Activity,[24],26.7 MΩ
same,inhibition,Sciatic nerve [25],Active
same,Activity,[26],0 V/s
same,inhibition,Sciatic nerve [27],Active
same,Activity,[28],23.3 MΩ
same,Time,[29],0.2 ms
same,IC50,[30],370 µM
same,inhibition,Rattus norvegicus [31],70%
same,Time,[32],75 microsec
same,IC50,[33],500 µM
same,Activity,[34],62.4%
same,Activity,[35],56.5 V/s
same,inhibition,Rattus norvegicus [36],Active
same,inhibition,Sciatic nerve [37],Active
same,Activity,[38],-62.6 mV
same,Activity,[39],-60.2 mV
same,Time,[40],1.6 ms
same,Activity,[41],53.9 mV
same,Time,[42],0.9 ms
same,Activity,[43],-48 V/s
same,Activity,[44],20.8 MΩ
same,Activity,[45],4.4 V/s
same,Activity,[46],-102.2 V/s
same,Time,[47],0.6 ms
same,Activity,[48],128.6 V/s
same,inhibition,Sciatic nerve [49],inactive
same,inhibition at 500 µM,[50],50%
same,Activity,[51],27.1 MΩ
CCN(CC)CC(=O)Nc1c(C)cccc1C [LIDOCAINE],IC50,[33],740 µM
same,inhibition at 500 µM,[50],46%
